Data on one compound can be found in ChEMBL document CHEMBL4261600 (Eur J Med Chem, 2018).

Active and inactive are the calls of the source.

For data set [1], the target named is Wee1-like protein kinase 2 (Homo sapiens) (UniProt P0C1S8). Kind of data set: Binding affinity to wild-type human partial length WEE2 (M204 to K492 residues) expressed in bacterial expression system assessed as remaining unbound target protein level at 1000 nM by Kinomescan method relative to control.
Data set [2] concerns the target Serine/threonine-protein kinase PLK3 (Homo sapiens) (UniProt Q9H4B4). The data set can be described thus: Binding affinity to wild-type human partial length PLK3 (A42 to L334 residues) expressed in mammalian expression system assessed as remaining unbound target protein level at 1000 nM by Kinomescan method relative to control.
The subject of data set [3] is Epidermal growth factor receptor (Homo sapiens), P00533 [G719C]. Kind of data set: Binding affinity to human partial length EGFR G719C mutant (R669 to V1011 residues) expressed in bacterial expression system assessed as remaining unbound target protein level at 1000 nM by Kinomescan method relative to control. The method in brief:
(§1)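 KINOMEscan competition-binding profiling across the panel of 468 kinases and mutants, with inhibitor tested at 1 μM. Binding is expressed as percent of control, with DMSO as the reference control.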

Data set [4] has as its target Casein kinase I isoform alpha-like (Homo sapiens) (UniProt Q8N752). Kind of data set: Binding affinity to wild-type human full length CSNK1A1L (M1 to N337 residues) expressed in bacterial expression system assessed as remaining unbound target protein level at 1000 nM by Kinomescan method relative to control. The method in brief:
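Single-point competition binding screen across a panel of 468 kinases and mutants, with the inhibitor at 1 μM. Binding is read out as percent of a DMSO control, and targets below 1 percent control were classed as strong binders.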

In data set [5] the target is Mitogen-activated protein kinase 10 (Homo sapiens) (UniProt P53779). The data set can be described thus: Binding affinity to wild-type human partial length JNK3 (V28 to Q422 residues) expressed in mammalian expression system assessed as remaining unbound target protein level at 1000 nM by Kinomescan method relative to control. The method in brief: (§2)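 KINOMEscan binding panel of 468 kinases/mutants. Inhibitor was tested at a single concentration of 1 μM. Binding is reported as percent of control, defined relative to a DMSO control.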
Sequence of Mitogen-activated protein kinase 10 (Homo sapiens) (P53779 whole entry, the tested form may be a part): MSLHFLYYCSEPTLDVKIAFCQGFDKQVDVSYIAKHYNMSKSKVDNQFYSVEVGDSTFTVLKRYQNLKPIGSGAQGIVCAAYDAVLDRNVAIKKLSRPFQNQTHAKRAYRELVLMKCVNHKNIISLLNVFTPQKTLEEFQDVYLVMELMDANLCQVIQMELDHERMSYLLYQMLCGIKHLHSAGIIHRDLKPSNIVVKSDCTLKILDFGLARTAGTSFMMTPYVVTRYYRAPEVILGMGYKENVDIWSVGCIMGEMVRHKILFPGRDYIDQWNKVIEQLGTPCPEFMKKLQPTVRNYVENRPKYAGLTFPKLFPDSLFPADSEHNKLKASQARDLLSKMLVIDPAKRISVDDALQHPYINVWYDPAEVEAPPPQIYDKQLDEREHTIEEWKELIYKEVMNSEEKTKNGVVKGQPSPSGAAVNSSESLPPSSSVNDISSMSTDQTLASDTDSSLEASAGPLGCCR

Data set [6] is described as follows: Half life in mouse at 3 mg/kg, iv by LC-MS/MS analysis. The class given is ADME, organism-based. The settings on record: in vivo.
The nature of data set [7]: AUC (0 to t) in mouse at 10 mg/kg, po by LC-MS/MS analysis. The format is ADME, organism-based. The settings on record: in vivo. Summed up:
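Non-compartmental PK. Male SD rats 190-210 g, mice and beagle dogs acclimatized one week, fasted 12 h with water, split into iv and po groups (mice 48, rats 6, dogs 6). iv 3/3/2 mg/kg (mice/rats/dogs); po 10/20/10 mg/kg; vehicle DMSO in 5% glucose water. Blood at 2 or 5 to 720 min; plasma protein-precipitated with methanol, caffeine internal standard, LC-MS/MS.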

The target of data set [8] is Ribosomal protein S6 kinase alpha-6 (Homo sapiens) (UniProt Q9UK32). Kind of data set: Binding affinity to wild-type human partial length N-terminal RSK4 kinase domain 1 (M1 to E397 residues) expressed in mammalian expression system assessed as remaining unbound target protein level at 1000 nM by Kinomescan method relative to control. Summed up: as §2
Sequence of Ribosomal protein S6 kinase alpha-6 (Homo sapiens) (Q9UK32 whole entry, the tested form may be a part): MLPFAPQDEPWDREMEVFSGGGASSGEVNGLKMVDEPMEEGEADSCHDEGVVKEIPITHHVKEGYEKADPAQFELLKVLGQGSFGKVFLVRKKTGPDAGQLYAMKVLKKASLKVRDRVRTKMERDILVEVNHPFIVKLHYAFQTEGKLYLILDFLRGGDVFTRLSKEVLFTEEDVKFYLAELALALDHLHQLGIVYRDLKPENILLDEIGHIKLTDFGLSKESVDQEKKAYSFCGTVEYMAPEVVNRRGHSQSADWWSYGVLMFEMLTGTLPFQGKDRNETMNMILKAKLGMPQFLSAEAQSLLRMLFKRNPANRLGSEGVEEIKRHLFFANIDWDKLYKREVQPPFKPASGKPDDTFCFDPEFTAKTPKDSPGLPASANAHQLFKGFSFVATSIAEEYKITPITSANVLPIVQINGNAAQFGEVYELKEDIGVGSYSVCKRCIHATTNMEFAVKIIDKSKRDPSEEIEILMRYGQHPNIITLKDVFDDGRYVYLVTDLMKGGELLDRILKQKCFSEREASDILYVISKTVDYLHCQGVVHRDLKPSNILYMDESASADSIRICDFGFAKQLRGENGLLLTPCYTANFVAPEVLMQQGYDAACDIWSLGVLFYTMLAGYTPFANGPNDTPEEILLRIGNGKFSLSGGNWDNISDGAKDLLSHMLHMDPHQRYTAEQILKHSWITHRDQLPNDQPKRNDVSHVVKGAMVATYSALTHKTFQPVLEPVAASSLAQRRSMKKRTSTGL
Data set [9] concerns Mast/stem cell growth factor receptor Kit (Homo sapiens), P10721 [V559D,V654A]. The data set can be described thus: Binding affinity to human partial length KIT V559D/V654A double mutant (Y545 to D952 residues) expressed in bacterial expression system assessed as remaining unbound target protein level at 1000 nM by Kinomescan method relative to control. Summed up:
as §1

The target of data set [10] is Vascular endothelial growth factor receptor 1 (Homo sapiens) (UniProt P17948). Kind of data set: Binding affinity to wild-type human partial length FLT1 (R781 to F1239 residues) expressed in bacterial expression system assessed as remaining unbound target protein level at 1000 nM by Kinomescan method relative to control.
In data set [11] the target is Bone morphogenetic protein receptor type-1B (Homo sapiens) (UniProt O00238). Kind of data set: Binding affinity to wild-type human partial length BMPR1B (D178 to L502 residues) expressed in mammalian expression system assessed as remaining unbound target protein level at 1000 nM by Kinomescan method relative to control.
Sequence of Bone morphogenetic protein receptor type-1B (Homo sapiens) (O00238 whole entry, the tested form may be a part): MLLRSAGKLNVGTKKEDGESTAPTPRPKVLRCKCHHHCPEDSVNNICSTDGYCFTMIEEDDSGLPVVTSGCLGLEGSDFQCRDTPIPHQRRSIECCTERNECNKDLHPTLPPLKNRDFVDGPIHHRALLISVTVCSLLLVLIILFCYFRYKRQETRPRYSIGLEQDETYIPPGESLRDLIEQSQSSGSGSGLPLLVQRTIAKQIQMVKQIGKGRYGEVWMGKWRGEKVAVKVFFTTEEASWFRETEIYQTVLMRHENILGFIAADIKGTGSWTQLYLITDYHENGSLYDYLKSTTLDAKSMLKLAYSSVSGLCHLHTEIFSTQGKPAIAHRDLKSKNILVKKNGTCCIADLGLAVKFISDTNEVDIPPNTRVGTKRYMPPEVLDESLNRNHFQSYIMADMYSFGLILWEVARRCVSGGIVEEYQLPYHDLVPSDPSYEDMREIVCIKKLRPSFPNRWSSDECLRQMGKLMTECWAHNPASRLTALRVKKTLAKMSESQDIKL
The target in data set [12] is Serine/threonine-protein kinase N1 (Homo sapiens) (UniProt Q16512). The data set can be described thus: Binding affinity to wild-type human partial length PKN1 (E598 to C948 residues) expressed in bacterial expression system assessed as remaining unbound target protein level at 1000 nM by Kinomescan method relative to control.
Another data set concerns MV4-11. The data set can be described thus: Induction of apoptosis in human MV4-11 cells assessed as decrease in XIAP level up to 3 uM after 2 hrs by immunoblotting analysis. The format is functional, cell-based. In general terms: Immunoblotting shows a protein as a band on a membrane.
Data set [13] concerns the target G protein-coupled receptor kinase 3 (Homo sapiens) (UniProt P35626). The data set can be described thus: Binding affinity to wild-type human full length GRK3 (M1 to L688 residues) expressed in mammalian expression system assessed as remaining unbound target protein level at 1000 nM by Kinomescan method relative to control. The method in brief: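 KINOMEscan competition binding profile across a panel of 468 kinases and mutants, with the inhibitor tested at a single concentration of 1 μM. Binding is reported as percent of control, meaning signal relative to a DMSO control.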

The target of data set [14] is Myosin-IIIb (Homo sapiens) (UniProt Q8WXR4). Kind of data set: Binding affinity to wild-type human partial length MYO3B (M1 to D357 residues) expressed in bacterial expression system assessed as remaining unbound target protein level at 1000 nM by Kinomescan method relative to control.
The target in data set [15] is Serine/threonine-protein kinase WNK1 (Homo sapiens) (UniProt Q9H4A3). The data set can be described thus: Binding affinity to wild-type human partial length WNK1 (Q194 to A490 residues) expressed in mammalian expression system assessed as remaining unbound target protein level at 1000 nM by Kinomescan method relative to control.
Sequence of Serine/threonine-protein kinase WNK1 (Homo sapiens) (Q9H4A3 whole entry, looked up, the tested form may be a part): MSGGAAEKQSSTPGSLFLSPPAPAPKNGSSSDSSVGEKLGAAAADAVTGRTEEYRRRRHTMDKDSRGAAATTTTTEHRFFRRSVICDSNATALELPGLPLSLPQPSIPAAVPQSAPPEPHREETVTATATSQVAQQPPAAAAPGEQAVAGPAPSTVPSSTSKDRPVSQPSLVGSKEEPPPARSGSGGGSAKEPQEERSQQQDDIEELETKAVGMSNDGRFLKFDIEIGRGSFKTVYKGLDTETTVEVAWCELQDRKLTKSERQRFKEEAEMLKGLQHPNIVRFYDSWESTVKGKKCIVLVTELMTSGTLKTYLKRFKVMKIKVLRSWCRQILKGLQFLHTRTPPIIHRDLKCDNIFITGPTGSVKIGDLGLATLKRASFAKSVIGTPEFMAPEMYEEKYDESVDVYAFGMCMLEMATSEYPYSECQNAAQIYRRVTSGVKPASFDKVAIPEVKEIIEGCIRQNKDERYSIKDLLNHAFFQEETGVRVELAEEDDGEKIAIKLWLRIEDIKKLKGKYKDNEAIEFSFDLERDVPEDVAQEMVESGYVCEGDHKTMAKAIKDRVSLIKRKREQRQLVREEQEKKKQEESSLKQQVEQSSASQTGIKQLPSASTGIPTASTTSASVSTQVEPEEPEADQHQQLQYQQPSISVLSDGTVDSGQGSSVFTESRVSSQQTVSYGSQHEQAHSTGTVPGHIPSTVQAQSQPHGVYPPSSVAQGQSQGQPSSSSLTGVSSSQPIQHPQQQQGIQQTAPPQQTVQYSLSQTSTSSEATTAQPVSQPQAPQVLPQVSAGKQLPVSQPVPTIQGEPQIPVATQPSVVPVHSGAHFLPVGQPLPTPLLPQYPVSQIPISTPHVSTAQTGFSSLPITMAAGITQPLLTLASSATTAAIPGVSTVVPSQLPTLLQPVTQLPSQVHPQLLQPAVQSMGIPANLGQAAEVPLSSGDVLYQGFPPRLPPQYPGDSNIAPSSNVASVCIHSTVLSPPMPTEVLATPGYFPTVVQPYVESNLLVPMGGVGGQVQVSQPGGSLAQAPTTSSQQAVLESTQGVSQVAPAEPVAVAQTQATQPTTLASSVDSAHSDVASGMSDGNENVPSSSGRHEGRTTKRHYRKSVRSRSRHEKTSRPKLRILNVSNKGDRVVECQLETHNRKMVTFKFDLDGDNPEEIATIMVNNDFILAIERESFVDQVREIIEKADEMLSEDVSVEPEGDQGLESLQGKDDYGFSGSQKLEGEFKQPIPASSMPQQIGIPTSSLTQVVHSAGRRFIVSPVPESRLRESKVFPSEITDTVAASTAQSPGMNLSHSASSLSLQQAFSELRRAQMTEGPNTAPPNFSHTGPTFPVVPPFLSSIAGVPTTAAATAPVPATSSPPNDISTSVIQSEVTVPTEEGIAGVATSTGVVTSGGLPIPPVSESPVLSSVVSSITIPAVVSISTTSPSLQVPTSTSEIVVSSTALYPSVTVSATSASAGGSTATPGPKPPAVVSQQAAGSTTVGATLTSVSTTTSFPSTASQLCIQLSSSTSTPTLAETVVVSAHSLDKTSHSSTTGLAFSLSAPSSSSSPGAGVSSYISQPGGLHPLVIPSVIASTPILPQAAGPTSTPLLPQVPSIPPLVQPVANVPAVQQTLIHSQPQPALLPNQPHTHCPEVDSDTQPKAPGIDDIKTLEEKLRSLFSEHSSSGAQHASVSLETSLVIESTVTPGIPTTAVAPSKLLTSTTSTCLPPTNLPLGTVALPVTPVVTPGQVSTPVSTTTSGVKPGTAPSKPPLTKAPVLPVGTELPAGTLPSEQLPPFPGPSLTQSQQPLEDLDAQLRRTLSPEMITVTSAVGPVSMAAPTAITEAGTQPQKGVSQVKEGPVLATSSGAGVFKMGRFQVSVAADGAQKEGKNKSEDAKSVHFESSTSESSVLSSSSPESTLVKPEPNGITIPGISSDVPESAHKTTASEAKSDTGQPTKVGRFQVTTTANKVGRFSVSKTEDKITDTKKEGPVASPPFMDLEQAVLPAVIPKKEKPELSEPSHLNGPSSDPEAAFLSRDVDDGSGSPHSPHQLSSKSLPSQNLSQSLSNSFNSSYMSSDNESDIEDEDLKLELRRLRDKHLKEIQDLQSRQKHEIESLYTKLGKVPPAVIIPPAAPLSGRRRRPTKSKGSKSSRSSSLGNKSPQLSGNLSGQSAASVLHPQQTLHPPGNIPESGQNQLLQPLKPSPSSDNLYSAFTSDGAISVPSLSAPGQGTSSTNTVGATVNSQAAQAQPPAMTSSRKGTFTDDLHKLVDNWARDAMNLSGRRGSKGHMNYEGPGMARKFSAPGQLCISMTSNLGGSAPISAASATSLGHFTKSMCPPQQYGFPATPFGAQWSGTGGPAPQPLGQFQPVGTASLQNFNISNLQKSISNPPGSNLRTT
Data set [16] has as its target Ribosomal protein S6 kinase alpha-1 (Homo sapiens) (UniProt Q15418). Kind of data set: Binding affinity to wild-type human partial length N-terminal RSK1 Kinase domain 1 (M1 to E388 residues) expressed in bacterial expression system assessed as remaining unbound target protein level at 1000 nM by Kinomescan method relative to control.
The target of data set [17] is Ribosomal protein S6 kinase beta-1 (Homo sapiens) (UniProt P23443). The data set can be described thus: Binding affinity to wild-type human partial length S6K1 (M1 to S421 residues) expressed in mammalian expression system assessed as remaining unbound target protein level at 1000 nM by Kinomescan method relative to control.
Sequence of Ribosomal protein S6 kinase beta-1 (Homo sapiens) (P23443 whole entry, looked up, the tested form may be a part): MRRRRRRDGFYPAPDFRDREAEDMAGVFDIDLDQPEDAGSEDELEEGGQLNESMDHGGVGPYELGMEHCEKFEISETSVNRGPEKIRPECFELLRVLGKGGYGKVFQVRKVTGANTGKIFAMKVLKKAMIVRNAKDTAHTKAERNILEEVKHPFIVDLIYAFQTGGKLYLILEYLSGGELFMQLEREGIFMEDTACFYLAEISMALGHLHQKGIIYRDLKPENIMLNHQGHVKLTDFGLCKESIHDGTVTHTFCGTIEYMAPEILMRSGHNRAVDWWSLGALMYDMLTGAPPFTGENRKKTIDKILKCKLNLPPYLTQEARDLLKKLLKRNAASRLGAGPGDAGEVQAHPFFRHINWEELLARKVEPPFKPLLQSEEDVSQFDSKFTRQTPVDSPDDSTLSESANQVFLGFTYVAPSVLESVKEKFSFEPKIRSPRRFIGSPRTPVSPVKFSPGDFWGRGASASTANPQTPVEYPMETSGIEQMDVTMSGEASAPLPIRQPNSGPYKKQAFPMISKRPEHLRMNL
Data set [18] addresses Serine/threonine-protein kinase LATS2 (Homo sapiens) (UniProt Q9NRM7). Kind of data set: Binding affinity to wild-type human partial length LATS2 (Q641 to V1088 residues) expressed in mammalian expression system assessed as remaining unbound target protein level at 1000 nM by Kinomescan method relative to control.
Data set [19] addresses Serine/threonine-protein kinase DCLK2 (Homo sapiens) (UniProt Q8N568). The data set can be described thus: Binding affinity to wild-type human partial length DCAMKL2 (K273 to V664 residues) expressed in bacterial expression system assessed as remaining unbound target protein level at 1000 nM by Kinomescan method relative to control.
The target of data set [20] is Serine/threonine-protein kinase WNK3 (Homo sapiens) (UniProt Q9BYP7). The data set can be described thus: Binding affinity to wild-type human partial length WNK3 (M1 to D434 residues) expressed in mammalian expression system assessed as remaining unbound target protein level at 1000 nM by Kinomescan method relative to control.

Sequence of Casein kinase I isoform alpha-like (Homo sapiens) (Q8N752 whole entry, the tested form may be a part, canonical isoform): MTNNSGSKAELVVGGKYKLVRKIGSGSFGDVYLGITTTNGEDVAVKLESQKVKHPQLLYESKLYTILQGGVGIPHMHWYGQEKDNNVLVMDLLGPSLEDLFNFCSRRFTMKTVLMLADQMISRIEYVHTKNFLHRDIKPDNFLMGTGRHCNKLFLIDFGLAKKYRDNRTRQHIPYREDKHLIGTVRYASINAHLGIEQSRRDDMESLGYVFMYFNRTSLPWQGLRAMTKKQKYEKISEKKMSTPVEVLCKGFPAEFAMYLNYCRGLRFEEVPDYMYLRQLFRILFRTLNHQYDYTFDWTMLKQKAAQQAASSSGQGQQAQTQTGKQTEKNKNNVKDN

Regarding `COCCN[C@H]1CC[C@H](Nc2cc(-c3csc(NCC4(C#N)CCOCC4)n3)c(Cl)cn2)CC1`, the Activity was 100% in data set [1]; 99% in data set [2]; 98% in data set [3]; 96% in [4]; 7.1% in data set [5]; 94% in data set [8]. The Activity in [9] was 100%; in [10], 98%; in data set [11], 84%; in data set [12] it was 87%; in data set [13] it was 42%; in data set [14], 82%. Further, the Activity in data set [15] came to 100%; in data set [16], 94%; in data set [17] it was 95%; in data set [18], 84%; in data set [19], 96%; in data set [20] it was 97%. In addition, the half-life in data set [6] was 1.72 h. The compound further returned an AUC(0-t) in [7] of 591 ng·h/mL. The outcome in the data set with MV4-11 was inactive.

As a reminder, the half-life is the time needed for the level to fall by half in the phase considered. The low end stands for rapid decline, the high end for slow decline. By AUC(0-t) is commonly meant exposure summed from dosing to a finite time, without extrapolation to infinity.
